In brackets after ≈: the same amount, converted by molar mass.
How the values were obtained:
Rattus norvegicus [1] = experiment: AUC in Sprague-Dawley rat at 1 mg/kg, iv by HPLC; type: ADME, organism-based, Plasma; set-up: dose 1 mg/kg, route intravenous; conditions: in vivo
Rattus norvegicus [2] = experiment: AUC in Sprague-Dawley rat at 5 mg/kg, po by HPLC; type: ADME, organism-based, Plasma; set-up: dose 5 mg/kg, route oral; conditions: in vivo
[3] = Volume of distribution in Sprague-Dawley rat by HPLC; type: ADME, organism-based; conditions: in vivo
How it was run: (§1)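 Rat IV pharmacokinetics: male Sprague-Dawley, n=3, 1 mg/kg tail-vein dose in 3% DMSO/30% Solutol/67% PBS; plasma over 0.083–6 h quantified by HPLC-MS/MS; parameters estimated per rat by non-compartmental analysis.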

[4] = Clearance in Sprague-Dawley rat by HPLC; type: ADME, organism-based; conditions: in vivo; how it was run: as §1
[5] = Oral bioavailability Sprague-Dawley rat at 5 mg/kg by HPLC; type: ADME, organism-based; conditions: in vivo
How it was run: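 Male Sprague-Dawley rats (n=3/group) given 1 mg/kg IV (DMSO/Solutol/PBS) or, after overnight fast, 5 mg/kg oral gavage in PEG400; plasma by HPLC-MS/MS; F% = dose-normalised oral AUC0-∞ divided by IV AUC0-∞, times 100.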

[6] = Half life in Sprague-Dawley rat liver microsomes; type: ADME, Microsome
[7] = Solubility of the compound at pH 7.4; type: physicochemical; conditions: buffer
[8] = Solubility of the compound; type: physicochemical

Compound	AUC (Rattus norvegicus [1])	AUC (Rattus norvegicus [2])	Vd [3]	clearance [4]	bioavailability [5]	half-life [6]	solubility [7]	solubility [8]
CNC(=O)c1cccc(F)c1Nc1nc(Nc2ccc3c(c2)NC(=O)C(NC(=O)CN(C)C)CC3(C)C)ncc1Cl.O=C(O)C(F)(F)F (racemic)	825 ng·h/mL	61 ng·h/mL	3 L/kg	32 mL/min/kg	1%	–	–	–
CNC(=O)c1cccc(F)c1Nc1nc(Nc2ccc3c(c2)NC(=O)C(NC(=O)COC)CC3(C)C)ncc1Cl.O=C(O)C(F)(F)F (racemic)	846 ng·h/mL	497 ng·h/mL	1.3 L/kg	20 mL/min/kg	12%	–	–	–
CNC(=O)c1cccc(F)c1Nc1nc(Nc2ccc3c(c2)NC(=O)[C@H](NC(=O)N2CCCC2)CC3(C)C)ncc1Cl	3460 ng·h/mL	5850 ng·h/mL	0.6 L/kg	5 mL/min/kg	34%	21 min	26 µg/mL (≈ 43.7 µM)	–
CNC(=O)c1cccc(F)c1Nc1nc(Nc2ccc3c(c2)NC(=O)C(NC(C)=O)CC3(C)C)ncc1Cl.O=C(O)C(F)(F)F (racemic)	654 ng·h/mL	48 ng·h/mL	2 L/kg	33 mL/min/kg	2%	–	–	–
CNC(=O)c1cccc(F)c1Nc1nc(Nc2ccc3c(c2)NC(=O)C(NC(=O)C(F)(F)F)CC3(C)C)ncc1Cl.O=C(O)C(F)(F)F (racemic)	1310 ng·h/mL	606 ng·h/mL	1.2 L/kg	16 mL/min/kg	9%	–	–	8 µg/mL
CNC(=O)c1cccc(F)c1Nc1nc(Nc2ccc3c(c2)NC(=O)C(NC(=O)N2CCCC2)CC3(C)C)ncc1Cl.O=C(O)C(F)(F)F (racemic; form 1)	3420 ng·h/mL	2630 ng·h/mL	0.8 L/kg	6 mL/min/kg	15%	–	–	–
CNC(=O)c1cccc(F)c1Nc1nc(Nc2ccc3c(c2)NC(=O)C(NC(=O)OC)CC3(C)C)ncc1Cl.O=C(O)C(F)(F)F (racemic)	1200 ng·h/mL	987 ng·h/mL	1 L/kg	15 mL/min/kg	16%	–	–	–

Other lines, results leading:

AUC (Rattus norvegicus [1])	AUC (Rattus norvegicus [2])	Vd [3]	clearance [4]	bioavailability [5]	half-life [6]	solubility [7]	solubility [8]	Compound
2330 ng·h/mL	4660 ng·h/mL	0.8 L/kg	8 mL/min/kg	40%	–	–	–	CNC(=O)c1cccc(F)c1Nc1nc(Nc2ccc3c(c2)NC(=O)C(NC(=O)N2CCCC2)CC3(C)C)ncc1Cl (racemic; form 2)
–	–	–	–	0%	–	–	–	CCN1C(=O)CCC(C)(C)c2ccc(Nc3ncc(Cl)c(Nc4c(F)cccc4C(=O)NC)n3)cc21
787 ng·h/mL	–	4.6 L/kg	–	–	–	–	> 120 µg/mL	CNC(=O)c1cccc(F)c1Nc1nc(Nc2ccc3c(c2)NC(=O)C(N)CC3(C)C)ncc1Cl (racemic)
3190 ng·h/mL	5550 ng·h/mL	0.6 L/kg	5 mL/min/kg	35%	–	–	–	CNC(=O)c1cccc(F)c1Nc1nc(Nc2ccc3c(c2)NC(=O)[C@@H](NC(=O)N2CCCC2)CC3(C)C)ncc1Cl
1060 ng·h/mL	46 ng·h/mL	0.5 L/kg	16 mL/min/kg	1%	15 min	21 µg/mL (≈ 43.5 µM)	21 µg/mL (≈ 43.5 µM)	CNC(=O)c1cccc(F)c1Nc1nc(Nc2ccc3c(c2)NC(=O)CCC3(C)C)ncc1Cl
